In ChEMBL document CHEMBL1139442, “Pyrrolobenzimidazoles linked to heterocycles and peptides. Design of DNA base pair specific phosphate hydrolyzing agents and novel cytotoxic agents” (2004):

Key:
[1] = test system: Nucleic Acid; assay: DNA alkylation ability was determined; format: functional; settings: Bos taurus
Procedure, shortened: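 Bulk alkylation of calf thymus DNA. Drug (0.004 mmol) in DMSO was added, sealed and degassed under argon. The mix was reduced by H2 purge over Pd/C until colourless, argon-purged, then held at 30 °C for 24 h. After catalyst removal, DNA was ethanol/ammonium acetate precipitated at −20 °C for 16 h, pelleted, redissolved and reprecipitated.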

[2] = test system: Panel melanoma (Carcinoma cell lines); assay: Cytostatic activity against human melanoma cell lines was determined; format: functional
Procedure, shortened: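 Tested in the NCI In Vitro Cell Line Screening Project, 60 human tumour lines. Cytostatic read-outs are GI50 (50% growth inhibition) and TGI (total growth inhibition).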

[3] = test system: Panel melanoma (Carcinoma cell lines); assay: Cytotoxic activity against human melanoma cell lines was determined; format: functional; set-up: unit not given here
Procedure, shortened: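 Tested in the NCI In Vitro Cell Line Screening Project, 60 human tumour lines. Cytotoxic read-out is LC50, the concentration giving 50% cell kill.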

[4] = molecular target: NAD(P)H dehydrogenase [quinone] 1 (Homo sapiens) (UniProt P15559); assay: Substrate specificity for human DT-diaphorase was determined
Chain of NAD(P)H dehydrogenase [quinone] 1 (Homo sapiens) (P15559 whole entry): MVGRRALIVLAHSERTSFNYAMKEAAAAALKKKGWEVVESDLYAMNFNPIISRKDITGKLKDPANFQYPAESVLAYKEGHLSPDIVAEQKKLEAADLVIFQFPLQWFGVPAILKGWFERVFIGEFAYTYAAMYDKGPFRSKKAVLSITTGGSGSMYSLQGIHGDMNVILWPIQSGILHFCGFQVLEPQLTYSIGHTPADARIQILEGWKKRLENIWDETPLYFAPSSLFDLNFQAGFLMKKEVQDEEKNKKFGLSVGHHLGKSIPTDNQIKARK

Row | Structure (SMILES) | DNA alkylation [1] | log GI50 range [2] | log TGI range [2] | LC50 [3] | k cat/Km [4]
1 | CCCCC(=O)NC1CCn2c1nc1c2C(=O)C(C)=C(N2CC2)C1=O (stereo not given) | 9% | – | – | – | –
2 | CC1=C(N2CC2)C(=O)c2nc3n(c2C1=O)CCC3NC(=O)c1ccnc2ccccc12 (stereo not given) | 10% | – | – | – | –
3 | CC1=C(N2CC2)C(=O)c2nc3n(c2C1=O)CCC3NC(=O)Cc1ccncc1 (stereo not given) | 35% | – | – | – | –
4 | CC1=C(N2CC2)C(=O)c2nc3n(c2C1=O)CC[C@@H]3NC(=O)[C@H](N)Cc1ccccc1 | – | 1.69 | 4 | 4 | –
5 | CC1=C(N2CC2)C(=O)c2nc3n(c2C1=O)CCC3N (stereo not given) | 100% | – | – | – | –
6 | CCC(=O)NC1CCn2c1nc1c2C(=O)C(C)=C(N2CC2)C1=O (stereo not given) | 0% | – | – | – | –
7 | CC1=C(N2CC2)C(=O)c2nc3n(c2C1=O)CC[C@@H]3NC(=O)[C@@H](Cc1ccccc1)NC(=O)[C@H](N)Cc1ccccc1 | – | 2.42 | 4 | 4 | –
8 | CC1=C(N2CC2)C(=O)c2nc3n(c2C1=O)CC[C@@H]3NC(=O)C1CCCN1 (stereo not given in full) | – | 3.34 | 2.8 | 2.27 | –
9 | CC1=C(N2CC2)C(=O)c2nc3n(c2C1=O)CCC3NC(=O)c1ccncc1 (stereo not given) | 79% | 1.96 | 2.5 | 2.35 | 0.00033 M⁻¹ s⁻¹
10 | CC1=C(N2CC2)C(=O)c2nc3n(c2C1=O)CCC3NC(=O)c1cccnc1 (stereo not given) | 20% | – | – | – | –
